ChEMBL document CHEMBL1938284, “Synthesis and biological activity of novel organoselenium derivatives targeting multiple kinases and capable of inhibiting cancer progression to metastases” (Eur J Med Chem, 2012)
Calls of active or inactive are those of the source. The rule behind the calls is not given here.

Columns and labels:
[1] = molecular target: Insulin receptor (Homo sapiens) (UniProt P06213); assay: Inhibition of INSR at 1 uM
[2] = molecular target: Tyrosine-protein kinase SYK (Homo sapiens) (UniProt P43405); assay: Inhibition of SYK at 1 uM
[3] = molecular target: T1, Aurora kinase A (Homo sapiens) (UniProt O14965); assay: Inhibition of Aurora A at 1 uM
T1 sequence (whole entry): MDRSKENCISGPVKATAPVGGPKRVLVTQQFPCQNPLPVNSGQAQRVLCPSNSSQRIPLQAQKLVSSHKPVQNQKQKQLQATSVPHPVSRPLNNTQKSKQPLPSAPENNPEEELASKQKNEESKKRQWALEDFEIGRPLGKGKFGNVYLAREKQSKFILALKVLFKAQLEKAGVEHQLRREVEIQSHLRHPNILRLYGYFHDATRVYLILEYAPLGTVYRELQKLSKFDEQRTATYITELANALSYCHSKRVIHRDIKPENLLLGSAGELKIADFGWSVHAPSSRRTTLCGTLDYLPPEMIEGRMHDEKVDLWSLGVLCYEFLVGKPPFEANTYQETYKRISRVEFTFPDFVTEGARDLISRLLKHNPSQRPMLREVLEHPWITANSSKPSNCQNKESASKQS

[4] = molecular target: Serine/threonine-protein kinase pim-1 (Homo sapiens) (UniProt P11309); assay: Inhibition of PIM1 at 1 uM
Sequence of Serine/threonine-protein kinase pim-1 (Homo sapiens) (P11309 whole entry, looked up): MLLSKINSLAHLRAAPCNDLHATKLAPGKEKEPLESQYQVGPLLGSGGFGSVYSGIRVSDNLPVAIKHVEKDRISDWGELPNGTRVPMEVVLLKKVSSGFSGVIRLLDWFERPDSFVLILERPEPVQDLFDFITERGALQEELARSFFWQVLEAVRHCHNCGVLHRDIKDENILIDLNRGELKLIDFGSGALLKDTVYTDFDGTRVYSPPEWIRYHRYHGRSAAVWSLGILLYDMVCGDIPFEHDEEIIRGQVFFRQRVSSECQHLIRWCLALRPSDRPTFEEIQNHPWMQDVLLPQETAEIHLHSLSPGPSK

[5] = molecular target: Cyclin-dependent kinase 1/cyclin B1 (Homo sapiens) (UniProt P06493+P14635); assay: Inhibition of CDK1/cyclin B at 1 uM; type: protein-complex assay
[6] = Antiinvasive activity in human MDA231 cells at 10 uM after 48 hrs by Matrigel matrix assay; type: functional, MDA-MB-231
In short: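 Serum-starved MDA-231 cells (30,000) placed with or without compound (10 μM) in the upper compartment of 8-µm Matrigel-coated Boyden chambers. Lower compartment held DMEM 0.2% BSA with 10% serum. Invasion ran 48 h, then invaded cells were fixed, stained and counted under a 40× objective. DMSO normalized to 0% inhibition. Mean ± SD, five experiments.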

[7] = molecular target: T2, Ephrin type-A receptor 1 (Homo sapiens) (UniProt P21709); assay: Inhibition of EPHA1 at 1 uM
T2 sequence (whole entry): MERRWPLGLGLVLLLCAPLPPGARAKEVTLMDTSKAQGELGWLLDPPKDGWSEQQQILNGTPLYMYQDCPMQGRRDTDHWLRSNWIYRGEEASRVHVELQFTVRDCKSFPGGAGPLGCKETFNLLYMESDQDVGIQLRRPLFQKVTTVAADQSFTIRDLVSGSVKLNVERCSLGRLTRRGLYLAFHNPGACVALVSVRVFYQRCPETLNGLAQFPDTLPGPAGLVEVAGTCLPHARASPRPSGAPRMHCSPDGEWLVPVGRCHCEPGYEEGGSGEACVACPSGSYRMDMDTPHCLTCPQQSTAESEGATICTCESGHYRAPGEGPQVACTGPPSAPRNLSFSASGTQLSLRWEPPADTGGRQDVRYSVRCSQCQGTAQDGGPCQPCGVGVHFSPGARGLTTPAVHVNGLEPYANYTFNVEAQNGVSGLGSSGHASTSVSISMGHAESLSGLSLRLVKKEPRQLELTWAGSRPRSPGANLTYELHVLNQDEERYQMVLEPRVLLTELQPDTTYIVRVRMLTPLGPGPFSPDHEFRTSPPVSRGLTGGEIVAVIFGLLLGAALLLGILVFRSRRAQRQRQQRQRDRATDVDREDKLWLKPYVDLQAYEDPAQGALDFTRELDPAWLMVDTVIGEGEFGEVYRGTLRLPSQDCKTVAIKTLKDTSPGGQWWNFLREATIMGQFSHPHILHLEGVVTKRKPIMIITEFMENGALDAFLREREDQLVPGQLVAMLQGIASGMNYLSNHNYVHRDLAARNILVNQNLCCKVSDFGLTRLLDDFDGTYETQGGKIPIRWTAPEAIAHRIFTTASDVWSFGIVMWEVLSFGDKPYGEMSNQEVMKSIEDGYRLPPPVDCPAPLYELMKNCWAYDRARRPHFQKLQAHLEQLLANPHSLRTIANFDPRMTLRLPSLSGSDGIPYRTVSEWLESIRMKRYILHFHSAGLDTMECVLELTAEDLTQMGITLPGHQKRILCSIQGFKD

[8] = molecular target: Receptor tyrosine-protein kinase erbB-2 (Homo sapiens) (UniProt P04626); assay: Inhibition of HER2 at 1 uM
Sequence of Receptor tyrosine-protein kinase erbB-2 (Homo sapiens) (P04626 whole entry): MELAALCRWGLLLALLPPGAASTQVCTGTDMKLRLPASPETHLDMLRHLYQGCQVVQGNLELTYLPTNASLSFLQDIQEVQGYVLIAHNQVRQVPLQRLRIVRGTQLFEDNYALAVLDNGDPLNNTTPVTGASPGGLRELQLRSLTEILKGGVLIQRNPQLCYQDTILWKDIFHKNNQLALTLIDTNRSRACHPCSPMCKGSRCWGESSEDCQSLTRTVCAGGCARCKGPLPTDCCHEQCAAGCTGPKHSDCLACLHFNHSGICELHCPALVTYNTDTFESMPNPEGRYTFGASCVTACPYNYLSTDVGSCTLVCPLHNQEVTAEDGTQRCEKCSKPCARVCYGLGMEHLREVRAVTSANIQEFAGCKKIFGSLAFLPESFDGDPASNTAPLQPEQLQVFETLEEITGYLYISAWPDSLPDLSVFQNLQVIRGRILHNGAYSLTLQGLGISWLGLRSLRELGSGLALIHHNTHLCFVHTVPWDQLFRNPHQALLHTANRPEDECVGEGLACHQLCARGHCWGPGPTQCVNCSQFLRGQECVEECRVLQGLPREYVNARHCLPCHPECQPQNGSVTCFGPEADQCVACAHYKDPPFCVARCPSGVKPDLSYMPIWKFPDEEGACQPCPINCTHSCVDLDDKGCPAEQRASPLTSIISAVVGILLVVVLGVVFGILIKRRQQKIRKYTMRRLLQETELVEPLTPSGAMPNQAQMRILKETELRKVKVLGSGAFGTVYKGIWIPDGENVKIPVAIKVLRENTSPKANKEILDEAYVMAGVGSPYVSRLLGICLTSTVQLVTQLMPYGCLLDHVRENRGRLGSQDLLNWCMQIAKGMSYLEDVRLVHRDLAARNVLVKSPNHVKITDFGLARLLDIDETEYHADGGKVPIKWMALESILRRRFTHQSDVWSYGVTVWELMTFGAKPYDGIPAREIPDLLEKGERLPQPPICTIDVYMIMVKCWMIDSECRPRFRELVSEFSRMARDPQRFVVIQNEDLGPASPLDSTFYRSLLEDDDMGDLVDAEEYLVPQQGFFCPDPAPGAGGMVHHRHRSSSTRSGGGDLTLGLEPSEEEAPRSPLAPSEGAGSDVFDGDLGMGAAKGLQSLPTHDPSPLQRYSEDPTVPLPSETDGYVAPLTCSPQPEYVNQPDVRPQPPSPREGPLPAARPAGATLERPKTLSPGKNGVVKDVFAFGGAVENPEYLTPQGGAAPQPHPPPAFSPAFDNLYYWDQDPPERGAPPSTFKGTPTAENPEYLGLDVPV

[9] = molecular target: T3, Serine/threonine-protein kinase PLK4 (Homo sapiens) (UniProt O00444); assay: Inhibition of PLK4 at 1 uM
T3 sequence (whole entry): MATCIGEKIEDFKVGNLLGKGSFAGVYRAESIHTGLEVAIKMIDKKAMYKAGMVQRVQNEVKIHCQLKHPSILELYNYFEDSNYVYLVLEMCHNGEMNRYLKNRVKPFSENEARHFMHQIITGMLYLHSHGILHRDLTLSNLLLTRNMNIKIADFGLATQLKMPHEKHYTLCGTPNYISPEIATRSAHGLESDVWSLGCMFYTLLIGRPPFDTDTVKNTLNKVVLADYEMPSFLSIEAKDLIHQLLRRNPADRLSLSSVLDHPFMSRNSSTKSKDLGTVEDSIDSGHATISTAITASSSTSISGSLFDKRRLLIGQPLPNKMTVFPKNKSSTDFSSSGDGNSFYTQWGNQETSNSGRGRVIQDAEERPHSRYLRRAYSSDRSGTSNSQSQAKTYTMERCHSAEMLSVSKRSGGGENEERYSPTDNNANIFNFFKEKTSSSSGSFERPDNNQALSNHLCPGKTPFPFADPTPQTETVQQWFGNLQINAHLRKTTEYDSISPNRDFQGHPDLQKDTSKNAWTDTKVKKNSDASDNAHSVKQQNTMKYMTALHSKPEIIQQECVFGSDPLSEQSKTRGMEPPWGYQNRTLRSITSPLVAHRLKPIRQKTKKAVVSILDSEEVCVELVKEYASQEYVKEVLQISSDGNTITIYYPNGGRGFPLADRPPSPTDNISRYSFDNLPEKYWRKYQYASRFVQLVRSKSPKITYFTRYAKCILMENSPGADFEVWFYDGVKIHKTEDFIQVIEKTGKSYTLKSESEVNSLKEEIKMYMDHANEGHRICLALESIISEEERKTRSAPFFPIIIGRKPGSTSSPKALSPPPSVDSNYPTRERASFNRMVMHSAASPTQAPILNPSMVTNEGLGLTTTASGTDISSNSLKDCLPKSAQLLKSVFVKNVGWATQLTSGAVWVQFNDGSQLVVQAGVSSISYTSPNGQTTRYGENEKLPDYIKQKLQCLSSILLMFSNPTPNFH

MDA-MB-231 = assay: Inhibition of free radical generation in human MDA231 cells by CM-H2DCFDA based fluorometric analysis; type: functional, cell-based
[10] = molecular target: Proto-oncogene tyrosine-protein kinase Src (Homo sapiens) (UniProt P12931); assay: Inhibition of SRC at 1 uM
Sequence of Proto-oncogene tyrosine-protein kinase Src (Homo sapiens) (P12931 2-536 limits assumed): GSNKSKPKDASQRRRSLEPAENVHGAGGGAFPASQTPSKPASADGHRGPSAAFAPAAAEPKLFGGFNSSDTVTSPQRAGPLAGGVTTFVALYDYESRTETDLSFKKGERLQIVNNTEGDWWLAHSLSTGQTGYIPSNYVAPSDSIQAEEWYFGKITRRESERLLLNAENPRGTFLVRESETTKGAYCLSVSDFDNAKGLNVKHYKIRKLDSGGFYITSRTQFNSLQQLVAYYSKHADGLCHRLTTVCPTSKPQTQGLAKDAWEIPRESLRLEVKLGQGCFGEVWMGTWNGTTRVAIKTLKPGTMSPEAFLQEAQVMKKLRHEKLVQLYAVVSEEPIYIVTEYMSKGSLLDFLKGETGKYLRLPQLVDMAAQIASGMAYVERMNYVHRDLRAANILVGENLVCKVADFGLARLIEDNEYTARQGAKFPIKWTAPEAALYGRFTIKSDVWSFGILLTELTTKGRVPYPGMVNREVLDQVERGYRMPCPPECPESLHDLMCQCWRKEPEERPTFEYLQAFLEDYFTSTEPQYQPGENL

[11] = molecular target: Tyrosine-protein kinase receptor Tie-1 (Homo sapiens) (UniProt P35590); assay: Inhibition of TIE1 at 1 uM
Sequence of Tyrosine-protein kinase receptor Tie-1 (Homo sapiens) (P35590 whole entry): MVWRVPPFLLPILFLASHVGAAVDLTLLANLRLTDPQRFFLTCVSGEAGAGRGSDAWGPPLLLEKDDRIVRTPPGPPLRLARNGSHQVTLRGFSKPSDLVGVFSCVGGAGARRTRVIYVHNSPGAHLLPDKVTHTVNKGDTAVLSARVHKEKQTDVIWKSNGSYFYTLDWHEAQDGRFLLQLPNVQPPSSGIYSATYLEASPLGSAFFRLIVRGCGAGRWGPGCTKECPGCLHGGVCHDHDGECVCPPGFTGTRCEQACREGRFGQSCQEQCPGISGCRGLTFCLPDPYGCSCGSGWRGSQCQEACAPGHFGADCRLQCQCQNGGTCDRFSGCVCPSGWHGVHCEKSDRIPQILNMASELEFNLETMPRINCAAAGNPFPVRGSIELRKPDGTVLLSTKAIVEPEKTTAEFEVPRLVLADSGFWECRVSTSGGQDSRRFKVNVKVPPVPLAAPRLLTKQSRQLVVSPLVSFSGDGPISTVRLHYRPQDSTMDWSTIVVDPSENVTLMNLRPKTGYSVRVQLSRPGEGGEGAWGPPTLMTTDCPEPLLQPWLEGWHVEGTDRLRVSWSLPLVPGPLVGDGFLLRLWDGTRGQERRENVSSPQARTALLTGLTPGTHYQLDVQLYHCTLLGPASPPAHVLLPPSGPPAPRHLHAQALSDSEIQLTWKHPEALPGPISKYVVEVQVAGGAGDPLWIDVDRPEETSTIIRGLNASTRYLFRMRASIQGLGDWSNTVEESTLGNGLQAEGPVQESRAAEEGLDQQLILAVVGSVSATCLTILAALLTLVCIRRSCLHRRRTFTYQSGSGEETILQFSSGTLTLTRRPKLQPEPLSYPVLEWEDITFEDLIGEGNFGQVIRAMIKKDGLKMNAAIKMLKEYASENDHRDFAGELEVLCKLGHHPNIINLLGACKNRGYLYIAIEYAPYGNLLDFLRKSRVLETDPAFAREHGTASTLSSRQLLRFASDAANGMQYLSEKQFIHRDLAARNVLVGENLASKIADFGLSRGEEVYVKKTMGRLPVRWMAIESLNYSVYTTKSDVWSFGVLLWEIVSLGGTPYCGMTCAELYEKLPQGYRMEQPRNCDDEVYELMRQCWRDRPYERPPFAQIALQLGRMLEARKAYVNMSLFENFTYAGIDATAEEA

Sequence of Insulin receptor (Homo sapiens) (P06213 28-758 limits assumed): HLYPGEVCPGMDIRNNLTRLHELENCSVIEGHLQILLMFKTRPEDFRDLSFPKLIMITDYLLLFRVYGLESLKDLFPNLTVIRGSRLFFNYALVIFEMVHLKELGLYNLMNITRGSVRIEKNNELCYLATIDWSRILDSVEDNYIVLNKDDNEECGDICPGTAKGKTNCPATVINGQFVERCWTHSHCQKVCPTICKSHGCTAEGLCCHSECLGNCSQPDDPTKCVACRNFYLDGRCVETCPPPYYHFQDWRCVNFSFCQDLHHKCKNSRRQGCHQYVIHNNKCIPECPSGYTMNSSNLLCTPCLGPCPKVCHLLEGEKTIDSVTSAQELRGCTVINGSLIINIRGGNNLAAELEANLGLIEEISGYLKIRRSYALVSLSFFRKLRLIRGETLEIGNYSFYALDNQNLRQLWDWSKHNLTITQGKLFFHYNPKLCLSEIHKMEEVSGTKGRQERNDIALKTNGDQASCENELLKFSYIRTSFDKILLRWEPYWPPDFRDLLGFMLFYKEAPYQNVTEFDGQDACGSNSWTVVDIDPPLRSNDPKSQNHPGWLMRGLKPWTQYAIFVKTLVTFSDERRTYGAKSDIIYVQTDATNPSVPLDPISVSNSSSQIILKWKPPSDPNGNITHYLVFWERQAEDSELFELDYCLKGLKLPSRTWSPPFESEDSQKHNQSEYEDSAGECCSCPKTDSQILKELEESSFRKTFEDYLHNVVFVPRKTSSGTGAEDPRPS
Sequence of Insulin receptor (Homo sapiens) (P06213 763-1382 limits assumed): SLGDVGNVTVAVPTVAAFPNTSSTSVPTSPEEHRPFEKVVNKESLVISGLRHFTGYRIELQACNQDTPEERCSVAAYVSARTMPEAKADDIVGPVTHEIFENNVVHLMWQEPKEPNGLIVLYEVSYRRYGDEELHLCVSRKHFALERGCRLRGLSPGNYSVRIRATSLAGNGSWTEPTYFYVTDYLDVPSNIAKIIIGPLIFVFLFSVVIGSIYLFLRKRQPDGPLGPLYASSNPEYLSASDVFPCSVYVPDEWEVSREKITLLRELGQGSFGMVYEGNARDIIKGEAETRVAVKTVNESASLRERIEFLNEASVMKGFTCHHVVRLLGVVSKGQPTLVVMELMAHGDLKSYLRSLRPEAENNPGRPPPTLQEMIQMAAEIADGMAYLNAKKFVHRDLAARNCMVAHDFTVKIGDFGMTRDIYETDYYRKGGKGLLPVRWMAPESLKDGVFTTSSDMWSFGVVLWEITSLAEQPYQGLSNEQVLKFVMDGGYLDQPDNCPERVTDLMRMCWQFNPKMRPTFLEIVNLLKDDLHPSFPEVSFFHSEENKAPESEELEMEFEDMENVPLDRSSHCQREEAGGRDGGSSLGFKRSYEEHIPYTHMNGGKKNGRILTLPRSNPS

| Structure (SMILES) | inhibition [1] [%] | inhibition [2] [%] | inhibition [3] [%] | inhibition [4] [%] | inhibition [5] [%] | Activity [6] [%] | inhibition [7] [%] | inhibition [8] [%] | inhibition [9] [%] | inhibition (MDA-MB-231) | inhibition [10] [%] | inhibition [11] [%] |
| --- | --- | --- | --- | --- | --- | --- | --- | --- | --- | --- | --- | --- |
| O=C(CCCn1[se]c2ccccc2c1=O)N[C@@H]1O[C@H](CO)[C@@H](O)[C@H](O)[C@H]1O | 0 | 0 | 0 | 0 | 0 | 50 | 0 | 0 | 0 | inactive | 0 | 0 |
| CC(=O)OC[C@H]1O[C@@H](O[C@H]2[C@H](OC(C)=O)[C@@H](OC(C)=O)[C@H](n3[se]c4ccccc4c3=O)O[C@@H]2COC(C)=O)[C@H](OC(C)=O)[C@@H](OC(C)=O)[C@H]1OC(C)=O | 0 | 0 | 0 | 0 | 0 | 50 | 0 | 0 | 0 | inactive | 0 | 0 |
| CC(=O)OC[C@H]1O[C@@H](NC(=O)CCCn2[se]c3ccccc3c2=O)[C@H](OC(C)=O)[C@@H](OC(C)=O)[C@@H]1OC(C)=O | 0 | 0 | 0 | 0 | 0 | 50 | 0 | 0 | 0 | inactive | 0 | 0 |
| O=c1c2ccccc2[se]n1-c1ccccc1 [EBSELEN] | 0 | 0 | 0 | 0 | 0 |  | 0 | 0 | 0 |  | 0 | 0 |
